Test results reported in ChEMBL document CHEMBL3351648, “Synthesis and pharmacological evaluation of 6-aminonicotinic acid analogues as novel GABA(A) receptor agonists” (Eur J Med Chem, 2014).
Active and inactive are the calls of the source. The calls are words filed in the database; no cut-off is given here.

Legend:
[1] = target: GABA-A receptor; anion channel; assay: Displacement of [3H]muscimol from GABAA receptor in SPRD rat brain synaptic membranes by scintillation counting method; assay type: cell membranes
In short: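 Rat synaptic membranes were thawed, homogenized in ice-cold 50 mM Tris-HCl pH 7.4, and spun at 48,000g for 10 min at 4 °C, with the wash repeated four times. Incubation was with 5 nM [3H]muscimol (final) and varying test concentrations for 60 min at 0 °C, then GF/C filtration and scintillation counting.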

[2] = Dissociation constant, pKa of the compound by diode array detector method; assay type: physicochemical
In short: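 pKa was determined by titration in methanol cosolvent at 23–48%, with three titrations per compound. An in-line diode-array detector recorded UV-Vis spectra, and the titration was mapped against the spectra of the protonated and unprotonated species.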

[3] = target: T1, GABA-A receptor; alpha-1/beta-2/gamma-2 (Homo sapiens, UniProt P14867+P18507+P47870); assay: (§1) Agonist activity at human GABAAalpha1beta2gamma2S receptor expressed in tsA-201cells by FLIPR membrane potential blue assay
T1 sequence (P14867 whole entry): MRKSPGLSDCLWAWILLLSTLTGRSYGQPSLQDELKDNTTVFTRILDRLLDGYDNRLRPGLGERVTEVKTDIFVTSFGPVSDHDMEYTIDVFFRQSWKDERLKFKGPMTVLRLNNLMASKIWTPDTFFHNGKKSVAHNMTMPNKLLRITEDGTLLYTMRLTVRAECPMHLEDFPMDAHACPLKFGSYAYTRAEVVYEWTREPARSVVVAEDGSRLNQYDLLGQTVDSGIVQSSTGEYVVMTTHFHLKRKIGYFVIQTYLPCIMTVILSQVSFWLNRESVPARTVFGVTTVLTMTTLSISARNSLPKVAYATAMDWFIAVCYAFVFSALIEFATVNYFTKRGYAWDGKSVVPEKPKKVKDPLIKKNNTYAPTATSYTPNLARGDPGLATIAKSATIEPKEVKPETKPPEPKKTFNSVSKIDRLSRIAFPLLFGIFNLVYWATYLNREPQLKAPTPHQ
T1 sequence (P47870 whole entry): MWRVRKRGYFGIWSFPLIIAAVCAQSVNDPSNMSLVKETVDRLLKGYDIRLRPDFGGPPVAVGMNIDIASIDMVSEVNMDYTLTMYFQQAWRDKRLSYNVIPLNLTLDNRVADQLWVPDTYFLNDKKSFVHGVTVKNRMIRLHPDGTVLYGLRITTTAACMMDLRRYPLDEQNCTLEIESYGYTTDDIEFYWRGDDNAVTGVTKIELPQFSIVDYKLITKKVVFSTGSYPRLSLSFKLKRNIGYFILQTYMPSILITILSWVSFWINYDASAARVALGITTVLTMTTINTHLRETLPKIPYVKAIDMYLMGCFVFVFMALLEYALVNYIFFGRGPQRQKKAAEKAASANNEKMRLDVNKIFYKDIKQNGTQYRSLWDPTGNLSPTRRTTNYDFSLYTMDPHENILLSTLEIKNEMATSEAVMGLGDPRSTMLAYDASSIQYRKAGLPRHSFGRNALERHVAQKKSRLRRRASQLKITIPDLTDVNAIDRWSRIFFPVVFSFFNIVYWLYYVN
T1 sequence (P18507 whole entry): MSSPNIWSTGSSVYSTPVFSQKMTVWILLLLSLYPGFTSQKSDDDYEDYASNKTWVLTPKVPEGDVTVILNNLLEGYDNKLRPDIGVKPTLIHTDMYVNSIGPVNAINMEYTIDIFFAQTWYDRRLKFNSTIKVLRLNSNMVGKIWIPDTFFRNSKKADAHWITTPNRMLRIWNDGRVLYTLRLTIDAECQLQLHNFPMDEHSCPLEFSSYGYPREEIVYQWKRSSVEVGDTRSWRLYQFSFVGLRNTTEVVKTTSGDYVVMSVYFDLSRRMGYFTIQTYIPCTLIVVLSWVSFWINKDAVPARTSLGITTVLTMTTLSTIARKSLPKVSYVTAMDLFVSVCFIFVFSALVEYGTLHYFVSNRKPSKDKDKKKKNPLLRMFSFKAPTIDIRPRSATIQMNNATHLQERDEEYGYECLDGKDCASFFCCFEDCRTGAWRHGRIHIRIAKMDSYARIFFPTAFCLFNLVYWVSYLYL
In short: (§2)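 tsA201 cells (8×10^5 per 6 cm dish) were transfected with α1, α2, α3 or α5 plus β2 and γ2S cDNAs (1:1:3), or with ρ1 alone. Next day cells were replated into poly-D-lysine 96-well plates. After 16–24 h they were washed with Krebs buffer pH 7.4, given membrane-potential dye, held 30 min at 37 °C, and read at 560 nm emission. Concentration-response curves used ΔFU before versus after agonist; duplicates were run ≥3 times.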

[4] = target: T2, GABA-A receptor; alpha-1/beta-2/gamma-2 (Homo sapiens, UniProt P14867+P47870+P18507); assay: as §1; details: tsa-201; in short: as §2
T2 sequence (P14867 whole entry): T1 sequence (P14867 whole entry)
T2 sequence (P47870 whole entry): T1 sequence (P47870 whole entry)
T2 sequence (P18507 whole entry): T1 sequence (P18507 whole entry)

[5] = target: T3, Gamma-aminobutyric acid receptor subunit rho-1 (Homo sapiens, UniProt P24046); assay: Agonist activity at human GABAA rho1 expressed in tsA-201cells by FLIPR membrane potential blue assay; in short: as §2
[6] = target: T4, GABA A receptor alpha-2/beta-2/gamma-2 (Homo sapiens, UniProt P18507+P47869+P47870); assay: Agonist activity at human GABAAalpha2beta2gamma2S receptor expressed in tsA-201cells by FLIPR membrane potential blue assay; in short: as §2
T4 sequence (P47870 whole entry): T1 sequence (P47870 whole entry)
T4 sequence (P18507 whole entry): T1 sequence (P18507 whole entry)
T4 sequence (P47869 whole entry): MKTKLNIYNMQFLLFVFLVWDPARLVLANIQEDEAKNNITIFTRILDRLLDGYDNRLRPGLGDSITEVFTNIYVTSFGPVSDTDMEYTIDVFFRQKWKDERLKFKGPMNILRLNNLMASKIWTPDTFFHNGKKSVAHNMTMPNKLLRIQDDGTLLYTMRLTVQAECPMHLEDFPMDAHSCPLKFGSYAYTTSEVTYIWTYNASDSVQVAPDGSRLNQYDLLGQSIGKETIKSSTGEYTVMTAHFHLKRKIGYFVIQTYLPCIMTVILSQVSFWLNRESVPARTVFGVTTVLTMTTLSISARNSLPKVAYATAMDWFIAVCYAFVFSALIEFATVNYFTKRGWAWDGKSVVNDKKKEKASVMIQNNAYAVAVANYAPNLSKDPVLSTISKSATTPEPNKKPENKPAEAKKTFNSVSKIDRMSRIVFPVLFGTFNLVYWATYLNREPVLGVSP

[7] = target: GABA A receptor alpha-2/beta-2/gamma-2 (Homo sapiens) (UniProt P47870+P18507+P47869); assay: Agonist activity at human GABAAalpha2beta2gamma2S receptor expressed in tsA-201cells by FLIPR membrane potential blue assay relative to GABA
[8] = target: T5, GABA A receptor alpha-3/beta-2/gamma-2 (Homo sapiens, UniProt P18507+P34903+P47870); assay: Agonist activity at human GABAAalpha3beta2gamma2S receptor expressed in tsA-201cells by FLIPR membrane potential blue assay; in short: as §2
T5 sequence (P47870 whole entry): T1 sequence (P47870 whole entry)
T5 sequence (P18507 whole entry): T1 sequence (P18507 whole entry)
T5 sequence (P34903 whole entry): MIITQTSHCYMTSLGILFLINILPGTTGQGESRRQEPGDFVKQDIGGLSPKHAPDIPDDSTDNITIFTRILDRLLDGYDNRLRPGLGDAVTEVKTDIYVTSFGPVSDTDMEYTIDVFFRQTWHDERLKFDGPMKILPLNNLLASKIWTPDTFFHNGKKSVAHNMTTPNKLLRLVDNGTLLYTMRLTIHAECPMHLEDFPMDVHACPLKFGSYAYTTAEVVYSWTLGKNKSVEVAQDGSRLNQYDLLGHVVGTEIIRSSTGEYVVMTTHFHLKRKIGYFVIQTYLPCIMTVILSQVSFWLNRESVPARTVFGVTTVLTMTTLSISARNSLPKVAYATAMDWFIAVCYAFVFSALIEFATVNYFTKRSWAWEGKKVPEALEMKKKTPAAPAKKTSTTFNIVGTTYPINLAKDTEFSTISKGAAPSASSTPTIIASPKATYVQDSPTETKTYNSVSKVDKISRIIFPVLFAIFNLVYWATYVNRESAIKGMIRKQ

[9] = target: GABA A receptor alpha-3/beta-2/gamma-2 (Homo sapiens) (UniProt P47870+P18507+P34903); assay: Agonist activity at human GABAAalpha3beta2gamma2S receptor expressed in tsA-201cells by FLIPR membrane potential blue assay relative to GABA
[10] = Agonist activity at human GABAAalpha5beta2gamma2S receptor expressed in tsA-201cells by FLIPR membrane potential blue assay; assay type: cell membranes
tsA-201 = assay: Agonist activity at human GABAAalpha5beta2gamma2S receptor expressed in tsA-201cells by FLIPR membrane potential blue assay relative to GABA
[11] = target: T3, Gamma-aminobutyric acid receptor subunit rho-1; assay: Agonist activity at human GABAA rho1 expressed in tsA-201cells by FLIPR membrane potential blue assay relative to GABA
[12] = target: GABA-A receptor; alpha-1/beta-2/gamma-2 (Homo sapiens) (UniProt P14867+P47870+P18507); assay: Agonist activity at human GABAAalpha1beta2gamma2S receptor expressed in tsA-201cells at 1 mM by FLIPR membrane potential blue assay; assay type: cell-based
In short: (§3)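 Transfected tsA201 cells (α1β2γ2S or ρ1) were loaded with membrane-potential dye in Krebs buffer pH 7.4 for 30 min at 37 °C. Compound was applied at a single 1 mM concentration. Response was read as fluorescence change at 560 nm emission before versus after addition, in duplicate on ≥3 occasions.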

[13] = target: T3, Gamma-aminobutyric acid receptor subunit rho-1; assay: Agonist activity at human GABAA rho1 expressed in tsA-201cells at 1 mM by FLIPR membrane potential blue assay; assay type: cell-based; in short: as §3

T3 sequence (P24046 whole entry): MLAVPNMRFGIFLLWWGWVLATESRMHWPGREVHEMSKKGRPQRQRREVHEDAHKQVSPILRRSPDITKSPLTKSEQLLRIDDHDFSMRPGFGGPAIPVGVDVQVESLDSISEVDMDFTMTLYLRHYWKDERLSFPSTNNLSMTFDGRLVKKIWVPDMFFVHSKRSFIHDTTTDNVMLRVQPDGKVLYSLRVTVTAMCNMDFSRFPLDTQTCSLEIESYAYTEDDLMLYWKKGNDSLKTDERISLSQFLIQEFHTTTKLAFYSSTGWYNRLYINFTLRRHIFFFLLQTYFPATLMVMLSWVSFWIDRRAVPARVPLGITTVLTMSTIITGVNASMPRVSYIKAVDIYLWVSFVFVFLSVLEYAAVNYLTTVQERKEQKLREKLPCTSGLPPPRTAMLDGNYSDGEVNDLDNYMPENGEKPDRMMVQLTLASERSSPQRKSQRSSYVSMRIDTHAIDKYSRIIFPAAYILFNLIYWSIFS

Structure (SMILES): Nc1ncccc1C(=O)O
- Ki [1]: > 100 µM

Structure (SMILES): Nc1ccc(C(=O)O)c(-c2ccccc2)n1
- Ki [1]: > 100 µM

Structure (SMILES): Nc1ncc(C(=O)O)cn1
- Ki [1]: > 100 µM
- pKa [2]: 1.9

Structure (SMILES): Nc1cc(C(=O)O)ccn1
- Ki [1]: 19 µM

Structure (SMILES): CCCCc1cc(N)ncc1C(=O)O
- Ki [1]: 24 µM
- EC50 ([3]; read-out: EC50): > 1000 µM
- pEC50 [4]: < 3
- EC50 ([5]; read-out: EC50): > 1000 µM
- pEC50 ([5]; tsa-201): < 3

Structure (SMILES): NC1=NCC(C(=O)O)CN1 (configuration not stated)
- Ki [1]: 0.54 µM
- EC50 ([3]; read-out: EC50): 14 µM
- EC50 ([5]; read-out: EC50): 8.1 µM
- EC50 ([5]; read-out: pEC50 (converted)): 1.58 µM
- pKa [2]: 12.7
- EC50 [6]: 9.4 µM
- Rmax [7]: 91%
- EC50 [8]: 19 µM
- Rmax [9]: 85%
- EC50 [10]: 2.1 µM
- pEC50 [10]: 5.68
- Rmax (tsA-201): 113%
- Rmax [11]: 55%

Structure (SMILES): O=C(O)C1CCNCC1 [ISONIPECOTIC ACID]
- Ki [1]: 0.51 µM
- EC50 [4]: Active
- Rmax [12]: 66%
- EC50 ([5]; tsa-201): Active
- Activity [13]: Active
- EC50 [6]: 24 µM
- Rmax [7]: 85%
- EC50 [8]: 17 µM
- Rmax [9]: 85%
- EC50 [10]: 2.8 µM
- pEC50 [10]: 5.54
- Rmax (tsA-201): 115%
- Rmax [11]: inactive

Structure (SMILES): O=C(O)C1CN=CNC1 (configuration not stated)
- Ki [1]: 5.3 µM
- pKi [1]: 5.29
- EC50 [4]: Active
- Rmax [12]: 25%
- pKa [2]: 12.2

Structure (SMILES): Cc1cc(N)ncc1C(=O)O
- Ki [1]: 3.6 µM
- EC50 ([3]; read-out: EC50): > 1000 µM
- pEC50 [4]: < 3
- EC50 ([5]; tsa-201): Active
- Activity [13]: Active

Structure (SMILES): CCCCc1nc(N)ccc1C(=O)O
- Ki [1]: 7.1 µM
- EC50 ([3]; read-out: EC50): > 1000 µM
- pEC50 [4]: < 3
- EC50 ([5]; read-out: EC50): > 1000 µM
- pEC50 ([5]; tsa-201): < 3

Structure (SMILES): CNC1=NCC(C(=O)O)CC1 (configuration not stated)
- Ki [1]: 49 µM
- pKi [1]: 4.32
- EC50 ([3]; read-out: EC50): > 1000 µM
- pEC50 [4]: < 3

Structure (SMILES): Cc1nc(N)ccc1C(=O)O
- Ki [1]: 1.4 µM
- EC50 [4]: Active
- EC50 ([5]; tsa-201): Active

Structure (SMILES): Nc1ccc(C(=O)O)cn1
- Ki [1]: 4.4 µM
- pKi [1]: 5.39
- EC50 ([3]; read-out: EC50): > 300 µM
- EC50 ([3]; read-out: pEC50 (converted)): > 316 µM
- EC50 ([5]; tsa-201): Active
- pKa [2]: 6.2

Structure (SMILES): CNc1ccc(C(=O)O)cn1
- Ki [1]: > 100 µM

Structure (SMILES): NCc1cc(O)no1 [MUSCIMOL]
- Rmax [7]: 99%
- Rmax [9]: 97%
- EC50 [10]: 0.054 µM
- pEC50 [10]: 7.27
- Rmax (tsA-201): 114%
- Rmax [11]: 98%

Structure (SMILES): Nc1cc(CC(=O)O)ccn1
- Ki [1]: 73 µM
